# Results as given in ChEMBL document CHEMBL4152342, “Novel series of 6-(2-substitutedacetamido)-4-anilinoquinazolines as EGFR-ERK signal transduction inhibitors in MCF-7 breast cancer cells” (Eur J Med Chem, 2018).
# Tests used:
# [1] = system: HepG2; assay: Antiproliferative activity against human HepG2 cells after 48 hrs by MTT assay; format: functional, cell-based; conditions: HepG2, 48 h
# [2] = system: MCF7; assay: Antiproliferative activity against human MCF7 cells after 48 hrs by MTT assay; format: functional, cell-based; conditions: MCF7, 48 h
# Outline: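 Cells seeded at 30,000 per well, grown 24 h at 37 °C, 5% CO2, then exposed to 5-fold serial dilutions of compound (dissolved in 1% DMSO) for 48 h under same conditions. MTT added at 5 mg/mL; after lysis, absorbance read at 570 nm 4 h later. IC50 taken from exponential viability-versus-concentration curve relative to untreated controls.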
# [3] = system: HepG2; assay: Potency index, ratio of erlotinib IC50 to compound IC50 for human HepG2 cells; format: functional
SMILES,IC50 [1] [µM],IC50 [2] [µM],Ratio IC50 [3]
O=C(CN1CCOCC1)Nc1ccc2ncnc(Nc3ccc(OCc4ccccc4)cc3)c2c1,> 100,25,
O=C(CN1CCCC1)Nc1ccc2ncnc(Nc3ccc(OCc4ccccc4)cc3)c2c1,> 100,> 100,
O=C(CN1CCOCC1)Nc1ccc2ncnc(Nc3ccc(Br)cc3)c2c1,> 100,> 100,
O=C(CN1CCCCC1)Nc1ccc2ncnc(Nc3ccc(Cl)cc3)c2c1,16,> 100,
CN1CCN(CC(=O)Nc2ccc3ncnc(Nc4ccc(Cl)cc4)c3c2)CC1,> 100,15,
O=C(CN1CCCC1)Nc1ccc2ncnc(Nc3ccc(OCc4cccc(F)c4)cc3)c2c1,25.1,25,
O=C(CN1CCCC1)Nc1ccc2ncnc(Nc3ccc(Br)cc3)c2c1,> 100,> 100,
O=C(CN1CCCCC1)Nc1ccc2ncnc(Nc3ccc(Br)cc3)c2c1,> 100,> 100,
CN1CCN(CC(=O)Nc2ccc3ncnc(Nc4ccc(Br)cc4)c3c2)CC1,> 100,> 100,
CN1CCN(CC(=O)Nc2ccc3ncnc(Nc4cccc(C(F)(F)F)c4)c3c2)CC1,> 100,> 100,
CN1CCN(CC(=O)Nc2ccc3ncnc(Nc4cccc(Br)c4)c3c2)CC1,25.3,10,
O=C(CN1CCCC1)Nc1ccc2ncnc(Nc3cccc(Br)c3)c2c1,> 100,12,
O=C(CN1CCCCC1)Nc1ccc2ncnc(Nc3cccc(Br)c3)c2c1,16,3,
O=C(CN1CCOCC1)Nc1ccc2ncnc(Nc3ccc(Cl)cc3)c2c1,> 100,> 100,
O=C(CN1CCOCC1)Nc1ccc2ncnc(Nc3cccc(Br)c3)c2c1,19,15,
O=C(CN1CCOCC1)Nc1ccc2ncnc(Nc3ccc(OCc4cccc(F)c4)cc3)c2c1,> 100,> 100,
O=C(CN1CCOCC1)Nc1ccc2ncnc(Nc3cccc(Cl)c3)c2c1,> 100,> 100,
CN1CCN(CC(=O)Nc2ccc3ncnc(Nc4cccc(Cl)c4)c3c2)CC1,> 100,> 100,
O=C(CN1CCOCC1)Nc1ccc2ncnc(Nc3cccc(C(F)(F)F)c3)c2c1,> 100,15,

# Continued, in another order:
IC50 [1] [µM],IC50 [2] [µM],SMILES,Ratio IC50 [3]
25.3,> 100,CN1CCN(CC(=O)Nc2ccc3ncnc(Nc4ccc(Cl)c(C(F)(F)F)c4)c3c2)CC1,
12,> 100,O=C(CN1CCCCC1)Nc1ccc2ncnc(Nc3cccc(Cl)c3)c2c1,2
> 100,> 100,O=C(CN1CCOCC1)Nc1ccc2ncnc(Nc3ccc(Cl)c(C(F)(F)F)c3)c2c1,
18,16,O=C(CN1CCCC1)Nc1ccc2ncnc(Nc3ccc(Cl)cc3)c2c1,
> 100,> 100,O=C(CN1CCCC1)Nc1ccc2ncnc(Nc3cccc(Cl)c3)c2c1,
> 100,> 100,O=C(CN1CCCCC1)Nc1ccc2ncnc(Nc3ccc(Cl)c(C(F)(F)F)c3)c2c1,
> 100,> 100,O=C(CN1CCCC1)Nc1ccc2ncnc(Nc3ccc(Cl)c(C(F)(F)F)c3)c2c1,
25.2,> 100,O=C(CN1CCCC1)Nc1ccc2ncnc(Nc3cccc(C(F)(F)F)c3)c2c1,
> 100,> 100,O=C(CN1CCCCC1)Nc1ccc2ncnc(Nc3cccc(C(F)(F)F)c3)c2c1,
